From ChEMBL document CHEMBL4261600 (Eur J Med Chem, 2018)

Legend:
MV4-11 = experiment: Induction of apoptosis in human MV4-11 cells assessed as decrease in MCL-1 level after 2 hrs by immunoblotting analysis; type: functional, cell-based
[1] = Half life in beagle dog at 2 mg/kg, iv by LC-MS/MS analysis; type: ADME, organism-based, Canis lupus familiaris; details: in vivo
[2] = AUC (0 to t) in beagle dog at 2 mg/kg, iv by LC-MS/MS analysis; type: ADME, organism-based, Canis lupus familiaris; details: in vivo
Outline: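 Non-compartmental PK. Male SD rats 190-210 g, mice and beagle dogs acclimatized one week, fasted 12 h with water, split into iv and po groups (mice 48, rats 6, dogs 6). iv 3/3/2 mg/kg (mice/rats/dogs); po 10/20/10 mg/kg; vehicle DMSO in 5% glucose water. Blood at 2 or 5 to 720 min; plasma protein-precipitated with methanol, caffeine internal standard, LC-MS/MS.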

[3] = target: Tyrosine-protein kinase ABL1 (Homo sapiens) (UniProt P00519); experiment: Binding affinity to wild-type human non-phosphorylated ABL1 (S229 to K512 residues) expressed in mammalian expression system assessed as remaining unbound target protein level at 1000 nM by Kinomescan method relative to control
Outline: (§1)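 Profiled in a KINOMEscan binding panel with the inhibitor at a single concentration of 1 μM. Binding to each kinase was read out as percent of control, relative to a DMSO control. Strong binders were defined as those with a percent control value below 1.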

[4] = target: Mitogen-activated protein kinase kinase kinase 6 (Homo sapiens) (UniProt O95382); experiment: Binding affinity to wild-type human partial length ASK2 (M278 to R972 residues) expressed in mammalian expression system assessed as remaining unbound target protein level at 1000 nM by Kinomescan method relative to control
Outline: (§2)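 KINOMEscan competition binding profile across a panel of 468 kinases and mutants, with the inhibitor tested at a single concentration of 1 μM. Binding is reported as percent of control, meaning signal relative to a DMSO control.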

[5] = target: Cyclin-dependent kinase 3 (Homo sapiens) (UniProt Q00526); experiment: Binding affinity to wild-type human full length CDK3 (M1 to H305 residues) expressed in bacterial expression system assessed as remaining unbound target protein level at 1000 nM by Kinomescan method relative to control
Sequence of Cyclin-dependent kinase 3 (Homo sapiens) (Q00526 whole entry, looked up, the tested form may be a part): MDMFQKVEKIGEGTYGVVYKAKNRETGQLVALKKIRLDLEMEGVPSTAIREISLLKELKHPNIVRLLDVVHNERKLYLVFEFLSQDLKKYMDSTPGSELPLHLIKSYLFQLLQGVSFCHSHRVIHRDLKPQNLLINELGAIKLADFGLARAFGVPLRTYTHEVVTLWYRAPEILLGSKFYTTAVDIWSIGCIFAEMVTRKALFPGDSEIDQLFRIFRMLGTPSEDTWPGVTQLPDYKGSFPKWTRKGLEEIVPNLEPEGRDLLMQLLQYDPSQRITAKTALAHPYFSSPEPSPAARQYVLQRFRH
Outline: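 KINOMEscan competitive binding profile at 1 μM inhibitor. Remaining target binding reported as percent of DMSO control.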

[6] = target: Mitogen-activated protein kinase 6 (Homo sapiens) (UniProt Q16659); experiment: Binding affinity to wild-type human partial length ERK3 (M1 to P413 residues) expressed in bacterial expression system assessed as remaining unbound target protein level at 1000 nM by Kinomescan method relative to control
[7] = system: Receptor-type tyrosine-protein kinase FLT3 (Homo sapiens), P36888 [D835H]; experiment: Binding affinity to human partial length FLT3 D835H mutant (V592 to Y969 residues) expressed in bacterial expression system assessed as remaining unbound target protein level at 1000 nM by Kinomescan method relative to control
Outline: (§3)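 KINOMEscan competition-binding profiling across the panel of 468 kinases and mutants, with inhibitor tested at 1 μM. Binding is expressed as percent of control, with DMSO as the reference control.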

[8] = target: Inhibitor of nuclear factor kappa-B kinase subunit beta (Homo sapiens) (UniProt O14920); experiment: Binding affinity to wild-type human full length IKK-beta (M1 to S756 residues) expressed in mammalian expression system assessed as remaining unbound target protein level at 1000 nM by Kinomescan method relative to control
Outline: (§4)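 Single-point competition binding screen across a panel of 468 kinases and mutants, with the inhibitor at 1 μM. Binding is read out as percent of a DMSO control, and targets below 1 percent control were classed as strong binders.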

[9] = target: Interleukin-1 receptor-associated kinase 3 (Homo sapiens) (UniProt Q9Y616); experiment: Binding affinity to wild-type human partial length IRAK3 (V147 to E596 residues) expressed in bacterial expression system assessed as remaining unbound target protein level at 1000 nM by Kinomescan method relative to control
Sequence of Interleukin-1 receptor-associated kinase 3 (Homo sapiens) (Q9Y616 whole entry, the tested form may be a part): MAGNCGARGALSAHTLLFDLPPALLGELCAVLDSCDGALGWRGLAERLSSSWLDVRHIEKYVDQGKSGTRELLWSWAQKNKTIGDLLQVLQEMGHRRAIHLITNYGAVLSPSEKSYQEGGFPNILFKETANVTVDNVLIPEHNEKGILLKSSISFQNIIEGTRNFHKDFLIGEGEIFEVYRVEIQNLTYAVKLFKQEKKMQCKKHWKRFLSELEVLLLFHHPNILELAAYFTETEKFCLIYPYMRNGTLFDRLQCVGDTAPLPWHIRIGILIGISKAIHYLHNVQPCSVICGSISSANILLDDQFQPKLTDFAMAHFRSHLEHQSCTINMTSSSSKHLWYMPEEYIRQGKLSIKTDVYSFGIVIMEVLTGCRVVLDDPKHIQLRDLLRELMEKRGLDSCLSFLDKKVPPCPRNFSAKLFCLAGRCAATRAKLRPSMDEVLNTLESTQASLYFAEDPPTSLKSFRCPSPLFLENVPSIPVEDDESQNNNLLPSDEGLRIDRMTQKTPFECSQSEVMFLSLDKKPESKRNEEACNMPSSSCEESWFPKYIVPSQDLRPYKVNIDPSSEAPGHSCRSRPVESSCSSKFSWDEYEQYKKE

[10] = target: Mitogen-activated protein kinase kinase kinase 15 (Homo sapiens) (UniProt Q6ZN16); experiment: Binding affinity to wild-type human partial length MAP3K15 (T625 to L932 residues) expressed in mammalian expression system assessed as remaining unbound target protein level at 1000 nM by Kinomescan method relative to control
Sequence of Mitogen-activated protein kinase kinase kinase 15 (Homo sapiens) (Q6ZN16 whole entry, the tested form may be a part): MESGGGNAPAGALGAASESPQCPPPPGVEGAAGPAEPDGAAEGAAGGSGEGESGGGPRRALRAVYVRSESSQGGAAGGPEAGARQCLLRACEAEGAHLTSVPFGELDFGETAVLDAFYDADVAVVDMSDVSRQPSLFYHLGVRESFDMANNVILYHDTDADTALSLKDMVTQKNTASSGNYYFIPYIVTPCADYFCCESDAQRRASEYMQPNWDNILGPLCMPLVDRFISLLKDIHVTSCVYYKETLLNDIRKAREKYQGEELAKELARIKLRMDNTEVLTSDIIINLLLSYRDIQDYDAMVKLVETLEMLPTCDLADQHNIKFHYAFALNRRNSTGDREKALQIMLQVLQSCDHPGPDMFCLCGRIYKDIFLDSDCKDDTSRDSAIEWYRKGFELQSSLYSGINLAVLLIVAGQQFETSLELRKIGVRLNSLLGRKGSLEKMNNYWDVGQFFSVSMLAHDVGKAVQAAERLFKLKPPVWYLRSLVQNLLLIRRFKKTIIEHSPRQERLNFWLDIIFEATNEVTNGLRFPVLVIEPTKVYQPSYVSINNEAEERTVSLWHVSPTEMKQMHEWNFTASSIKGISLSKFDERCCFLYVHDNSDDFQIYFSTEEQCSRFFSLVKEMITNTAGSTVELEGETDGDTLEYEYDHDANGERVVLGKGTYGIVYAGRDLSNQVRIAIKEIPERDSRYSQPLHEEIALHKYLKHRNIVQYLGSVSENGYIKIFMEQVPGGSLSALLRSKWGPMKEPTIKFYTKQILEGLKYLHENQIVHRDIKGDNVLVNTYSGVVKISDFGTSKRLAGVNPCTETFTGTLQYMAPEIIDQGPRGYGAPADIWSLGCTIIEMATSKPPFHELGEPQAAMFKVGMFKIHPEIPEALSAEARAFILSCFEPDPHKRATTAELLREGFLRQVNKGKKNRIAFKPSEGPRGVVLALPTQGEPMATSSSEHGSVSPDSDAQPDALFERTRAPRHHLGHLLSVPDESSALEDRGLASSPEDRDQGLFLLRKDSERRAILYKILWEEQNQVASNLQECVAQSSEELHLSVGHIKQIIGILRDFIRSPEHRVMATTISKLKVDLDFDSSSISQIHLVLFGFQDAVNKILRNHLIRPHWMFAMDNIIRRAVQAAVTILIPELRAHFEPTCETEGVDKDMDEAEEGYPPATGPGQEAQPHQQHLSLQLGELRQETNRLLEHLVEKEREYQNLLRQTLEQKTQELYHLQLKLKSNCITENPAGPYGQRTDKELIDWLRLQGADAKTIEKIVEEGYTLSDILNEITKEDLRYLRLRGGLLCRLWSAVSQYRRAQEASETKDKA

[11] = target: Mitogen-activated protein kinase kinase kinase 4 (Homo sapiens) (UniProt Q9Y6R4); experiment: Binding affinity to wild-type human partial length MAP3K4 (G1319 to E1608 residues) expressed in bacterial expression system assessed as remaining unbound target protein level at 1000 nM by Kinomescan method relative to control
[12] = target: Hepatocyte growth factor receptor (Homo sapiens) (UniProt P08581); experiment: Binding affinity to wild-type human partial length MET (D1010 to S1367 residues) expressed in bacterial expression system assessed as remaining unbound target protein level at 1000 nM by Kinomescan method relative to control
[13] = target: Serine/threonine-protein kinase Nek4 (Homo sapiens) (UniProt P51957); experiment: Binding affinity to wild-type human full length NEK4 (M1 to F841 residues) expressed in mammalian expression system assessed as remaining unbound target protein level at 1000 nM by Kinomescan method relative to control; outline: as §4
[14] = target: Cyclin-dependent kinase 15 (Homo sapiens) (UniProt Q96Q40); experiment: Binding affinity to wild-type human full length PFTAIRE2 (M1 to W384 residues) expressed in bacterial expression system assessed as remaining unbound target protein level at 1000 nM by Kinomescan method relative to control; outline: as §2
Sequence of Cyclin-dependent kinase 15 (Homo sapiens) (Q96Q40 whole entry, the tested form may be a part): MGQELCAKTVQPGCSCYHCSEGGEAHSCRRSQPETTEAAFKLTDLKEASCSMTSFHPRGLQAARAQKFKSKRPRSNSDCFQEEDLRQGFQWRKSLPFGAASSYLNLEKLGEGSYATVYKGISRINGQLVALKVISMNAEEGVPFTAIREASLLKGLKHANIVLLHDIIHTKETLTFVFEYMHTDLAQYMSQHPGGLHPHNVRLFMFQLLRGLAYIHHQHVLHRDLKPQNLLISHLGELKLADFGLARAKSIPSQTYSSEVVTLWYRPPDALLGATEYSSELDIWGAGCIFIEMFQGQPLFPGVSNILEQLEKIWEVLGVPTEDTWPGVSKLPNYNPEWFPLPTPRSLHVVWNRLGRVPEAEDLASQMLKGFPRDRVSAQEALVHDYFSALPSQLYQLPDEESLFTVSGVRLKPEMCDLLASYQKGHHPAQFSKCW

[15] = system: Proto-oncogene tyrosine-protein kinase receptor Ret (Homo sapiens), P07949 [M918T]; experiment: Binding affinity to human partial length RET M918T mutant (E713 to D1014 residues) expressed in bacterial expression system assessed as remaining unbound target protein level at 1000 nM by Kinomescan method relative to control; outline: as §3
[16] = target: Rho-associated protein kinase 1 (Homo sapiens) (UniProt Q13464); experiment: Binding affinity to wild-type human partial length ROCK1 (M1 to R415 residues) expressed in mammalian expression system assessed as remaining unbound target protein level at 1000 nM by Kinomescan method relative to control
Sequence of Rho-associated protein kinase 1 (Homo sapiens) (Q13464 2-1354 limits assumed): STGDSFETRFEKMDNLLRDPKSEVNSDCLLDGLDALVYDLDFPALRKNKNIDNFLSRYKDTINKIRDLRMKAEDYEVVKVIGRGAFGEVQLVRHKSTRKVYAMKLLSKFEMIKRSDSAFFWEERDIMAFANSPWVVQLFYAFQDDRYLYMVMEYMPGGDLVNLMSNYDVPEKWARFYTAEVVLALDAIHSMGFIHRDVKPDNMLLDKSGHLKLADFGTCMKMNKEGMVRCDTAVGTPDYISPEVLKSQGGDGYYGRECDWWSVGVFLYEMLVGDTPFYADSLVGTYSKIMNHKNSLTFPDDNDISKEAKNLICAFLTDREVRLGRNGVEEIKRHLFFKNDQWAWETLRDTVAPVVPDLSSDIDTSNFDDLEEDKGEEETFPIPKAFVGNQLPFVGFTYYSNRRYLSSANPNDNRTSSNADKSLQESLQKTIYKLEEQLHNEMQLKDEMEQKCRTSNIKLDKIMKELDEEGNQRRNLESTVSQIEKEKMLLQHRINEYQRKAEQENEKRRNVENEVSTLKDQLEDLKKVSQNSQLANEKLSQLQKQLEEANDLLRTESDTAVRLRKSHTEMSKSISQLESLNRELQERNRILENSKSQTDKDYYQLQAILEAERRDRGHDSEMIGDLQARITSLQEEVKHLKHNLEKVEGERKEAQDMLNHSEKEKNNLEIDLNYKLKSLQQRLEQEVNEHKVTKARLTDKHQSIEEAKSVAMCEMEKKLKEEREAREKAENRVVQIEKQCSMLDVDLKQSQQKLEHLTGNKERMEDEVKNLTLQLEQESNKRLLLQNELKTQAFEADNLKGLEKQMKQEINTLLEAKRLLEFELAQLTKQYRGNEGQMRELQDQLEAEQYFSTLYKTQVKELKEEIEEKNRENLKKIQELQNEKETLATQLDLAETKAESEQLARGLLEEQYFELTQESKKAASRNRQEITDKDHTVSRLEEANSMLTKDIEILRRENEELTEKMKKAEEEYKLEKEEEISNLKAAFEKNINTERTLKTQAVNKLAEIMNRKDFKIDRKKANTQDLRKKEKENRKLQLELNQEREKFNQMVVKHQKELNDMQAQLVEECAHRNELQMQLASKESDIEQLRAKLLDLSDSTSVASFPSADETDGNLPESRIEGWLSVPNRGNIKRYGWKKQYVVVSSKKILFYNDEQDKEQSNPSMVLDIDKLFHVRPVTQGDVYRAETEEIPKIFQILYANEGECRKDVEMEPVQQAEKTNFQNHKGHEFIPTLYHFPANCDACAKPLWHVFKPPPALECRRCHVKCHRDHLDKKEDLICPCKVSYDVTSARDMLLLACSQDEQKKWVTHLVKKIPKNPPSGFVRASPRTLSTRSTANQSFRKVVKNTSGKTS

[17] = target: Serine/threonine-protein kinase 33 (Homo sapiens) (UniProt Q9BYT3); experiment: Binding affinity to wild-type human full length STK33 (M1 to L514 residues) expressed in bacterial expression system assessed as remaining unbound target protein level at 1000 nM by Kinomescan method relative to control; outline: as §1
Sequence of Serine/threonine-protein kinase 33 (Homo sapiens) (Q9BYT3 whole entry, looked up, the tested form may be a part): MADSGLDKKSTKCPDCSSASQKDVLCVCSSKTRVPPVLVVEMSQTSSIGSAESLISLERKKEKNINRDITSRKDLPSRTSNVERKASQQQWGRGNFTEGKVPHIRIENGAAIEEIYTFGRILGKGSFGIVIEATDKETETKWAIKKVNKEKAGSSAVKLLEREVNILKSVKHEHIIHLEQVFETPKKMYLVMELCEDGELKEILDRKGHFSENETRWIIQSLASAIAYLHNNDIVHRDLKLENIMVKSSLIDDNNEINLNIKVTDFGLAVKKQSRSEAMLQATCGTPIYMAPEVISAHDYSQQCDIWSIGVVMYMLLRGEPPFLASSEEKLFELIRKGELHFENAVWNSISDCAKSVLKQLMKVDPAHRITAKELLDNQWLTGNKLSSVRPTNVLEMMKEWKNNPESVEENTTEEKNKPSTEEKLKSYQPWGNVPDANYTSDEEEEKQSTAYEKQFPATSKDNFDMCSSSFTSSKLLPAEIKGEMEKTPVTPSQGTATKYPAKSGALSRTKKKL

[18] = target: Serine/threonine-protein kinase TAO3 (Homo sapiens) (UniProt Q9H2K8); experiment: Binding affinity to wild-type human partial length TAOK3 (M1 to T316 residues) expressed in mammalian expression system assessed as remaining unbound target protein level at 1000 nM by Kinomescan method relative to control
[19] = target: Tyrosine-protein kinase Tec (Homo sapiens) (UniProt P42680); experiment: Binding affinity to wild-type human partial length TEC (L341 to D620 residues) expressed in bacterial expression system assessed as remaining unbound target protein level at 1000 nM by Kinomescan method relative to control
[20] = target: TGF-beta receptor type-1 (Homo sapiens) (UniProt P36897); experiment: Binding affinity to wild-type human partial length TGFBR1 (D179 to M503 residues) expressed in bacterial expression system assessed as remaining unbound target protein level at 1000 nM by Kinomescan method relative to control
Sequence of TGF-beta receptor type-1 (Homo sapiens) (P36897 whole entry, the tested form may be a part): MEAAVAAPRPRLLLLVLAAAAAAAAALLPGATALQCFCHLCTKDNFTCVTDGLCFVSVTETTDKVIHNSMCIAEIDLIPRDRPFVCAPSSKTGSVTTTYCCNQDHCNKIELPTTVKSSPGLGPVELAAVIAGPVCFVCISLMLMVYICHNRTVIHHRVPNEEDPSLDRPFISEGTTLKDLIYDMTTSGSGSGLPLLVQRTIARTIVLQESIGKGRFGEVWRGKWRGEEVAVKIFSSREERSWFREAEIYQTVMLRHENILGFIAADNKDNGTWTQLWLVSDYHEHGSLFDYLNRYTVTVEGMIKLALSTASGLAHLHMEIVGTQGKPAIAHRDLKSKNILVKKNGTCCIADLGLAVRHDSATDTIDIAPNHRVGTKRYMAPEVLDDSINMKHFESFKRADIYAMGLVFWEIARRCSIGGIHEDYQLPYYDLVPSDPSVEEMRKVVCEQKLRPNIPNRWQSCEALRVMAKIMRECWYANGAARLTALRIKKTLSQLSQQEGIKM

COCCN[C@H]1CC[C@H](Nc2cc(-c3csc(NCC4(C#N)CCOCC4)n3)c(Cl)cn2)CC1
Activity (MV4-11): Dose-dependent effect
half-life [1]: 13.1 h
AUC(0-t) [2]: 2010 ng·h/mL
Activity [3]: 100%
Activity [4]: 86%
Activity [5]: 81%
Activity [6]: 88%
Activity [7]: 88%
Activity [8]: 90%
Activity [9]: 96%
Activity [10]: 84%
Activity [11]: 89%
Activity [12]: 73%
Activity [13]: 98%
Activity [14]: 66%
Activity [15]: 90%
Activity [16]: 93%
Activity [17]: 78%
Activity [18]: 15%
Activity [19]: 92%
Activity [20]: 98%
